{"source": "ChEMBL document CHEMBL1156634", "about": "“Synthesis of somatostatin analogues containing C-terminal adamantane and their antiproliferative properties” (2008)", "type_in_all_cases": "functional", "key": {"A-431 [1]": {"system": "A-431", "assay": "Antiproliferative activity against human A431 cells at 10 uM after 48 hrs by MTT assay", "conditions": "A-431, 48 h", "method_in_brief": "(§1)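 MTT read-out: mitochondrial dehydrogenase reduces MTT to formazan in viable cells, cells solubilized with DMSO, absorbance read at 540 nm on an ELISA reader. Cycloheximide and a reference peptide run as positive controls. Values given as % inhibition of cellular proliferation, mean ± SE.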"}, "A-431 [2]": {"system": "A-431", "assay": "Antiproliferative activity against human A431 cells at 50 uM after 48 hrs by MTT assay", "conditions": "A-431, 48 h", "method_in_brief": "as §1"}, "A-431 [3]": {"system": "A-431", "assay": "Antiproliferative activity against human A431 cells at 25 uM after 48 hrs by MTT assay", "conditions": "A-431, 48 h", "method_in_brief": "as §1"}, "SW480 [4]": {"system": "SW480", "assay": "Antiproliferative activity against human SW480 cells at 25 uM after 48 hrs by MTT assay", "conditions": "SW480, 48 h", "method_in_brief": "as §1"}, "SW480 [5]": {"system": "SW480", "assay": "Antiproliferative activity against human SW480 cells at 50 uM after 48 hrs by MTT assay", "conditions": "SW480, 48 h", "method_in_brief": "as §1"}, "SW480 [6]": {"system": "SW480", "assay": "Antiproliferative activity against human SW480 cells at 10 uM after 48 hrs by MTT assay", "conditions": "SW480, 48 h", "method_in_brief": "as §1"}}, "note": "Where a SMILES comes first, the peptide text is derived from it. Bridges are numbered along the chain shown (N, C = ends). [ ]: non-standard residue; d: D form."}
{"compound": "CC(C)(C)OC(=O)N[C@@H](Cc1ccc(O)cc1)C(=O)N[C@H](Cc1c[nH]c2ccccc12)C(=O)N[C@@H](CCCCNC(=O)OCc1ccccc1)C(=O)O", "values": [{"measurement": "inhibition at 10 µM", "setting": "A-431 [1]", "value": 0, "unit": "%"}, {"measurement": "inhibition at 50 µM", "setting": "A-431 [2]", "value": 2, "unit": "%"}, {"measurement": "inhibition at 25 µM", "setting": "A-431 [3]", "value": 0, "unit": "%"}]}
{"compound": "N[C@@H](Cc1ccc(O)cc1)C(=O)N[C@H](Cc1c[nH]c2ccccc12)C(=O)O", "values": [{"measurement": "inhibition at 10 µM", "setting": "A-431 [1]", "value": 0, "unit": "%"}, {"measurement": "inhibition at 50 µM", "setting": "A-431 [2]", "value": 11, "unit": "%"}, {"measurement": "inhibition at 25 µM", "setting": "A-431 [3]", "value": 8, "unit": "%"}]}
{"compound": "CC(C)(C)OC(=O)N[C@@H](Cc1ccc(O)cc1)C(=O)N[C@H](Cc1c[nH]c2ccccc12)C(=O)N[C@@H](CCCCNC(=O)OCc1ccccc1)C(=O)OCC1c2ccccc2-c2ccccc21", "values": [{"measurement": "inhibition at 10 µM", "setting": "A-431 [1]", "value": 2, "unit": "%"}, {"measurement": "inhibition at 50 µM", "setting": "A-431 [2]", "value": 7, "unit": "%"}, {"measurement": "inhibition at 25 µM", "setting": "A-431 [3]", "value": 7, "unit": "%"}]}
{"compound": "N[C@@H](Cc1ccc(O)cc1)C(=O)N[C@H](Cc1c[nH]c2ccccc12)C(=O)N[C@@H](CCCCNC(=O)OCc1ccccc1)C(=O)O", "values": [{"measurement": "inhibition at 10 µM", "setting": "A-431 [1]", "value": 0, "unit": "%"}, {"measurement": "inhibition at 50 µM", "setting": "A-431 [2]", "value": 0, "unit": "%"}, {"measurement": "inhibition at 25 µM", "setting": "A-431 [3]", "value": 0, "unit": "%"}]}
{"compound": "C[C@@H]1C[C@@H]([C@H](O)CC2CC(=O)NC(=O)C2)C(=O)[C@@H](C)C1", "note": "[CYCLOHEXIMIDE]", "values": [{"measurement": "inhibition at 25 µM", "setting": "SW480 [4]", "value": 85, "unit": "%"}, {"measurement": "inhibition at 10 µM", "setting": "A-431 [1]", "value": 40, "unit": "%"}, {"measurement": "inhibition at 50 µM", "setting": "SW480 [5]", "value": 92, "unit": "%"}, {"measurement": "inhibition at 10 µM", "setting": "SW480 [6]", "value": 68, "unit": "%"}, {"measurement": "inhibition at 50 µM", "setting": "A-431 [2]", "value": 80, "unit": "%"}, {"measurement": "inhibition at 25 µM", "setting": "A-431 [3]", "value": 70, "unit": "%"}]}
{"compound": "C[C@@H](O)[C@H](NC(=O)[C@@H]1CSSC[C@H](NC(=O)[C@H](N)Cc2ccccc2)C(=O)N[C@@H](Cc2ccc(O)cc2)C(=O)N[C@H](Cc2c[nH]c3ccccc23)C(=O)N[C@@H](CCCCN)C(=O)N1)C(N)=O", "note": "[TT-232] (H-[dF]CY[dW]KCT-NH2; disulfide 2-6)", "values": [{"measurement": "inhibition at 25 µM", "setting": "SW480 [4]", "value": 47, "unit": "%"}, {"measurement": "inhibition at 10 µM", "setting": "A-431 [1]", "value": 50, "unit": "%"}, {"measurement": "inhibition at 50 µM", "setting": "SW480 [5]", "value": 88, "unit": "%"}, {"measurement": "inhibition at 10 µM", "setting": "SW480 [6]", "value": 13, "unit": "%"}, {"measurement": "inhibition at 50 µM", "setting": "A-431 [2]", "value": 80, "unit": "%"}, {"measurement": "inhibition at 25 µM", "setting": "A-431 [3]", "value": 60, "unit": "%"}]}
